The M2OR odorant receptor database
Residue numbers refer to the chain shown, from its start.

How the values were obtained:
Settings in all cases: stereoisomer not certain
[1] = system: T1, O5AP2 A105T
T1 sequence (whole entry): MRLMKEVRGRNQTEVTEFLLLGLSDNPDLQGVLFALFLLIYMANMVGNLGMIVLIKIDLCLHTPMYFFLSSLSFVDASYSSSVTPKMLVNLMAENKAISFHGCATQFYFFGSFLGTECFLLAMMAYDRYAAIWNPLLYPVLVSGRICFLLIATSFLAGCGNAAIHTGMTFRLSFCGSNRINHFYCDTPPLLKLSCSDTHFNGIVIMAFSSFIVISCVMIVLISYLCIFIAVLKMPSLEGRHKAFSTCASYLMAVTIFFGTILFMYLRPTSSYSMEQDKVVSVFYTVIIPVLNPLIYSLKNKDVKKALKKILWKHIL
Summary of the method: (§1)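 Whether a receptor–molecule pair is responsive (active) rests on the original authors' judgment that its measured signal was statistically different from baseline. Pairs without that judgment are non-responsive (inactive). Sources used varied assay methods, commonly transient luciferase assays in mammalian cell lines.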

[2] = system: T2, O5AU1
T2 sequence (whole entry): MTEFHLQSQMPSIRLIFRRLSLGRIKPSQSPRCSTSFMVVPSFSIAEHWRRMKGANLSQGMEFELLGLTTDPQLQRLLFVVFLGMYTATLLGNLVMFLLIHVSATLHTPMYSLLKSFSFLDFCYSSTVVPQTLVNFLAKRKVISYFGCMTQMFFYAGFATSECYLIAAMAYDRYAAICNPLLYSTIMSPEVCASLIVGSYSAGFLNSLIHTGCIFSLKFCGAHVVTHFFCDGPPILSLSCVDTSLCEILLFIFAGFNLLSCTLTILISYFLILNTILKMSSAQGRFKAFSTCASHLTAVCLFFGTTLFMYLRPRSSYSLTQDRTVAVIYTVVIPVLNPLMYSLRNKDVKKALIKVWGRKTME
Summary of the method: as §1

[3] = system: T3, O5H14
T3 sequence (whole entry): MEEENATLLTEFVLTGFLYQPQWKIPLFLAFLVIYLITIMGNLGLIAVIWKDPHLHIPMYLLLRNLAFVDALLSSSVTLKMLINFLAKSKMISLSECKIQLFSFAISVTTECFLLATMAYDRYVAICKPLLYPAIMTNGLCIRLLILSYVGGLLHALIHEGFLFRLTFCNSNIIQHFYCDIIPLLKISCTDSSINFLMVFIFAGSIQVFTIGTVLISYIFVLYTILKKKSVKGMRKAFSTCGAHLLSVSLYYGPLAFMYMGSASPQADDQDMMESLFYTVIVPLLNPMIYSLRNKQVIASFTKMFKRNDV
Summary of the method: as §1

[4] = system: T4, O5H15 V108I S148T T167S
T4 sequence (whole entry): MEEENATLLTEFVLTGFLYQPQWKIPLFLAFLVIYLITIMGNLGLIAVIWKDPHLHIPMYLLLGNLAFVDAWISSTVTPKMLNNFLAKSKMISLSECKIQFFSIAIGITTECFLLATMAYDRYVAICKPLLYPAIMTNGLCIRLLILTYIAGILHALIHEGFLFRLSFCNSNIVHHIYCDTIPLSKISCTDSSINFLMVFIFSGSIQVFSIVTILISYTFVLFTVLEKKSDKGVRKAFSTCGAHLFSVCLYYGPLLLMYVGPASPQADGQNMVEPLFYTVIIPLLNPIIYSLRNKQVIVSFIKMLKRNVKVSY
Summary of the method: as §1

[5] = system: T5, O6C65 T222A
T5 sequence (whole entry): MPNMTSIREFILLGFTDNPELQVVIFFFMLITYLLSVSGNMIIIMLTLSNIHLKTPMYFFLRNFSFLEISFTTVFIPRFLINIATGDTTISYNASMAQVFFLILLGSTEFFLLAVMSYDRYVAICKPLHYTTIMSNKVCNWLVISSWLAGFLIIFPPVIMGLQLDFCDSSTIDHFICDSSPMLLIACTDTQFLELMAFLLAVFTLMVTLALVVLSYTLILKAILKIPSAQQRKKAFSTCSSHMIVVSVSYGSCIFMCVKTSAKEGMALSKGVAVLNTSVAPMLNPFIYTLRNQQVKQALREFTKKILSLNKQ
Summary of the method: as §1

[6] = system: T6, O6C70 L181P
T6 sequence (whole entry): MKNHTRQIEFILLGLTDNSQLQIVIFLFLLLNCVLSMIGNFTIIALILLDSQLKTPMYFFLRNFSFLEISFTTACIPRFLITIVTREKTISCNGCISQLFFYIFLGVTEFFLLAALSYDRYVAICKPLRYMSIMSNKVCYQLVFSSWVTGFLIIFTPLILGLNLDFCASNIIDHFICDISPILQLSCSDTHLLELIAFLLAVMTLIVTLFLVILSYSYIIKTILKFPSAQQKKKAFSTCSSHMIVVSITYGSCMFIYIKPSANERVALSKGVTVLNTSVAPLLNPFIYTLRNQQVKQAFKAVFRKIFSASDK
Summary of the method: as §1

[7] = system: T7, O7E24 S193F P242S
T7 sequence (whole entry): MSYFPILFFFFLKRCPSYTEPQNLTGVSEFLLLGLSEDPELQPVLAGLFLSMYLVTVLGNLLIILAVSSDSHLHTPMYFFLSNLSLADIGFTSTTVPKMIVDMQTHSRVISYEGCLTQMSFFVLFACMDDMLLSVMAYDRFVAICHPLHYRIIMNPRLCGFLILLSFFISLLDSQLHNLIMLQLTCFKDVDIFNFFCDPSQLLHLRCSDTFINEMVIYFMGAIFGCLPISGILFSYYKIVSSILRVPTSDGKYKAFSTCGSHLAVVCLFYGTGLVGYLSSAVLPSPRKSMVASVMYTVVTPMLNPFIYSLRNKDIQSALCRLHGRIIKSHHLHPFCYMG
Summary of the method: as §1

[8] = system: T8, O7E24
T8 sequence (whole entry): T7 sequence (whole entry) with F193S
Summary of the method: as §1

[9] = target: T9, OR10A2 (Homo sapiens) (UniProt Q9H208)
T9 sequence (whole entry): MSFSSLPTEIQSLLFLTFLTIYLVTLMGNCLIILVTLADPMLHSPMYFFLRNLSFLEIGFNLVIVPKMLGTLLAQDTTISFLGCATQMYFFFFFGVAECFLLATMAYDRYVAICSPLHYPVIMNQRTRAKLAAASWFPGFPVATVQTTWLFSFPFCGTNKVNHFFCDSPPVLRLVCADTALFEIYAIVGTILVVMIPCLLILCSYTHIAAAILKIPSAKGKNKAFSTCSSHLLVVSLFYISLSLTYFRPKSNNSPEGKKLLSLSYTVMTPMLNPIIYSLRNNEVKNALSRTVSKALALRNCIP
Summary of the method: as §1

[10] = target: T10, OR10A3 (Homo sapiens) (UniProt P58181)
T10 sequence (whole entry): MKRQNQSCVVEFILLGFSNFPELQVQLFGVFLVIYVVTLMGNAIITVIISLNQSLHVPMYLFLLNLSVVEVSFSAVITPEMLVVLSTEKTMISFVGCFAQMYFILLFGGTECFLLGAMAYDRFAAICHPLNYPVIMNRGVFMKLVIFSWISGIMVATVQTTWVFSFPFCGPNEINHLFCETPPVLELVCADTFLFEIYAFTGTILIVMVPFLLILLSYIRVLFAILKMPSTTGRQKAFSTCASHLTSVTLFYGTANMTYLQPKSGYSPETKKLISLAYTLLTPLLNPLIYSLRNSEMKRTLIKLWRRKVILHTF
Summary of the method: as §1

[11] = target: T11, OR10A4 (Homo sapiens) (UniProt Q9H209)
T11 sequence (whole entry): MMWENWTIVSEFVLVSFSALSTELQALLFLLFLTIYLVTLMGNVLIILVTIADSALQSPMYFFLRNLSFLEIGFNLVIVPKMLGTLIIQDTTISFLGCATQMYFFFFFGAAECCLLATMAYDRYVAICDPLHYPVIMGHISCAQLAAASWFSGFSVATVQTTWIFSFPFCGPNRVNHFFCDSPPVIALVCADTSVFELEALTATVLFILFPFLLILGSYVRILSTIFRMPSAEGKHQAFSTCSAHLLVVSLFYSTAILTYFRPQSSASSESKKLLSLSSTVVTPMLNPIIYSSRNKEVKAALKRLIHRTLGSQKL
Summary of the method: as §1

[12] = target: T12, OR10A5 (Homo sapiens) (UniProt Q9H207)
T12 sequence (whole entry): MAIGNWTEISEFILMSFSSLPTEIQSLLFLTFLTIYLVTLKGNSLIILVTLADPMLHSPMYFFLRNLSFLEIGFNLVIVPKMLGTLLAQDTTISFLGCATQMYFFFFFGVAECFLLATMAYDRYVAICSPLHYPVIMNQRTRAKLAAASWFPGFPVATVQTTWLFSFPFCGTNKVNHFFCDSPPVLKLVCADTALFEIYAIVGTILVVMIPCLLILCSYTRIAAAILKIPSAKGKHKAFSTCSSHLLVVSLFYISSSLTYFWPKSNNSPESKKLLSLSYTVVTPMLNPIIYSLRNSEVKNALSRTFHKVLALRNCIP
Summary of the method: as §1

[13] = target: T13, OR10A6 (Homo sapiens) (UniProt Q8NH74)
T13 sequence (whole entry): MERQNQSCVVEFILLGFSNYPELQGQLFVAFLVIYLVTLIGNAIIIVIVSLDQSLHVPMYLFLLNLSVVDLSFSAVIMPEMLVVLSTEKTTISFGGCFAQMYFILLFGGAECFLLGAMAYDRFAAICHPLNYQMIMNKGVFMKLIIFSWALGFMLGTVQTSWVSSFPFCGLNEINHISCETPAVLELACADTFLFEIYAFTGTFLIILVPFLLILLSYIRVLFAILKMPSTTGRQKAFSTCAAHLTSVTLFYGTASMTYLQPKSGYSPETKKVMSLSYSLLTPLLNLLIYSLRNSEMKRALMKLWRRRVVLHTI
Summary of the method: as §1

[14] = target: T14, OR10A7 (Homo sapiens) (UniProt Q8NGE5)
T14 sequence (whole entry): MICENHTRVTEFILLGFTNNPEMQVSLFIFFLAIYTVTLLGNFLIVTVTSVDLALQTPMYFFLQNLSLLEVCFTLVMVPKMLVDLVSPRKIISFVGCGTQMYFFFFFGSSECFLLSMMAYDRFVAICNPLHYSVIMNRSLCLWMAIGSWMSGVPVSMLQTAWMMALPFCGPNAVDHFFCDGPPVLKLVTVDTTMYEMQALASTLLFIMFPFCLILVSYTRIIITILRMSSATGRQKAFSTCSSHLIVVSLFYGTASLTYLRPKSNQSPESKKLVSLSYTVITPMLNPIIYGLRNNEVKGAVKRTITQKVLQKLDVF
Summary of the method: as §1

[15] = target: T15, OR10AD1 (Homo sapiens) (UniProt Q8NGE0)
T15 sequence (whole entry): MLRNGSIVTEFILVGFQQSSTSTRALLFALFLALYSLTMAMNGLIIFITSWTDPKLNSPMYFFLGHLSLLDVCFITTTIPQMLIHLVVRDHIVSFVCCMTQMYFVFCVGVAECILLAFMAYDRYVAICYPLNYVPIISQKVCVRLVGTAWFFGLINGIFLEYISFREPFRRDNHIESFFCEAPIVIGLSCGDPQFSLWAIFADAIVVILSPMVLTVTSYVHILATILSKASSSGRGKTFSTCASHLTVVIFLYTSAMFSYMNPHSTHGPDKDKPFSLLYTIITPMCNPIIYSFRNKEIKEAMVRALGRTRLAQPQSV
Summary of the method: as §1

[16] = target: T16, OR10AG1 (Homo sapiens) (UniProt Q8NH19)
T16 sequence (whole entry): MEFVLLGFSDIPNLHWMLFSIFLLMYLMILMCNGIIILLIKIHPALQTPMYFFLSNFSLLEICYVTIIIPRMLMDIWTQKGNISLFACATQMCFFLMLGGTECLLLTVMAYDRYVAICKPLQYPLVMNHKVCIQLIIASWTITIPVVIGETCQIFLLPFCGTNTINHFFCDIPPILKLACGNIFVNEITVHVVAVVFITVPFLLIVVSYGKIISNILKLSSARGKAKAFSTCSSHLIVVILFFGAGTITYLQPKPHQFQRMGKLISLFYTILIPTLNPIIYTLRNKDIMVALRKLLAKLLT
Summary of the method: as §1

[17] = target: T17, OR10C1 (Homo sapiens) (UniProt Q96KK4)
T17 sequence (whole entry): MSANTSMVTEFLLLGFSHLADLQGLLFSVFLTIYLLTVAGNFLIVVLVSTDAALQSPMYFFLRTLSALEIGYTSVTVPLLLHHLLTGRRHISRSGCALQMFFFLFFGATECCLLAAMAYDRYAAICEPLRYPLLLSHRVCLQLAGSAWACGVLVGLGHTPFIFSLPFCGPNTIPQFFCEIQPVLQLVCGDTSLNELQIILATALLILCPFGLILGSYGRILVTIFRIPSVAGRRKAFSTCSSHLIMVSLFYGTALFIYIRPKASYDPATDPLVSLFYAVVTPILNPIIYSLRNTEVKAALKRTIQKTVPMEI
Summary of the method: as §1

[18] = target: T18, OR10D3 (Homo sapiens) (UniProt Q8NH80)
T18 sequence (whole entry): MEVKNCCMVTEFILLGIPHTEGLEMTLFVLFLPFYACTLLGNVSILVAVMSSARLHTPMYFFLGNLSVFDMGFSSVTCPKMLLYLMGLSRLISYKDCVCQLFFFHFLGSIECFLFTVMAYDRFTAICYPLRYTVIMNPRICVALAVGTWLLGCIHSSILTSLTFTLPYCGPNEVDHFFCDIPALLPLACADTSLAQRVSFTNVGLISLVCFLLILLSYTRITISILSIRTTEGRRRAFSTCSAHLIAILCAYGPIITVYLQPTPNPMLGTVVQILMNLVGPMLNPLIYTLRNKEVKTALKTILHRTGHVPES
Summary of the method: as §1

Measured: odorant receptor agonist call;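 further: active if original authors judged signal statistically different from baseline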

CCC1OC(=O)C(O)=C1C (stereo not drawn)
inactive: all assays above
